Measurements reported in ChEMBL document CHEMBL5653631, “A Potent and Selective ULK1 Inhibitor Suppresses Autophagy and Sensitizes Cancer Cells to Nutrient Stress” (iScience, 2018).
One block for each compound: values may come before it.

Assays:
[1] = molecular target: Dual specificity protein kinase CLK1 (Homo sapiens) (UniProt P49759); assay: Inhibition of human recombinant CLK1 at 500 nM in presence of ATP by radiometric assay relative to control
[2] = molecular target: Dual specificity protein kinase CLK1 (Homo sapiens) (UniProt P49759); assay: Inhibition of human recombinant CLK1 at 500 nM related to control ULK1
[3] = molecular target: Death-associated protein kinase 2 (Homo sapiens) (UniProt Q9UIK4); assay: Inhibition of human recombinant DAPK2 at 40 nM in presence of ATP by radiometric assay relative to control
[4] = molecular target: Tyrosine-protein kinase JAK1 (Homo sapiens) (UniProt P23458); assay: Inhibition of human recombinant JAK1 at 40 nM related to control ULK1
[5] = molecular target: Protein kinase C alpha type (Homo sapiens) (UniProt P17252); assay: Inhibition of human recombinant PKCa at 40 nM in presence of ATP by radiometric assay relative to control
[6] = molecular target: Protein kinase C theta type (Homo sapiens) (UniProt Q04759); assay: Inhibition of human recombinant PKCt at 40 nM in presence of ATP by radiometric assay relative to control
[7] = molecular target: Ribosomal protein S6 kinase alpha-2 (Homo sapiens) (UniProt Q15349); assay: Inhibition of human recombinant RSK3 at 40 nM related to control ULK1
[8] = molecular target: Aurora kinase B (Homo sapiens) (UniProt Q96GD4); assay: Inhibition of human recombinant AurB at 15 nM in presence of ATP by radiometric assay relative to control
Method in brief: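 Part of a radiometric in vitro activity panel of 327 recombinant human kinases. Each kinase was tested in duplicate at one inhibitor concentration. Activity remaining was expressed as a percentage of the vehicle control, and percent inhibition was taken as 100 minus that value.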

[9] = molecular target: RAC-alpha serine/threonine-protein kinase (Homo sapiens) (UniProt P31749); assay: Inhibition of human recombinant AKT1 at 15 nM related to control ULK1
[10] = molecular target: Serine/threonine-protein kinase WNK2 (Homo sapiens) (UniProt Q9Y3S1); assay: Inhibition of human recombinant Wnk2 at 15 nM related to control ULK1
[11] = molecular target: T1, Serine/threonine-protein kinase STK11 (Homo sapiens) (UniProt Q15831); assay: Inhibition of human recombinant LKB1 at 15 nM in presence of ATP by radiometric assay relative to control
T1 sequence (whole entry): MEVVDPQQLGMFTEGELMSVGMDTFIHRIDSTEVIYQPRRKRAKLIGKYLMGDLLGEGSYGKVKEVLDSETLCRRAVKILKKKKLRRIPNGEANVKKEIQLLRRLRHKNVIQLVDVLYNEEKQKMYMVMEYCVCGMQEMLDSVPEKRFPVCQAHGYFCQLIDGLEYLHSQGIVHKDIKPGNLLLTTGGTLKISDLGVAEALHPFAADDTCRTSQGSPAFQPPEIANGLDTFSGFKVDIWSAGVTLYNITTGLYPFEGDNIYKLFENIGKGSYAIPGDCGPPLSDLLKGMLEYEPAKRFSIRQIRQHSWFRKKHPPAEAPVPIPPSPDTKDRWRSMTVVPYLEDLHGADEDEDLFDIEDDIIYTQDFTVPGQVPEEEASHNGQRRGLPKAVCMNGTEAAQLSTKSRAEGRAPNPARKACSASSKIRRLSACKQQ

[12] = molecular target: T2, Serine/threonine-protein kinase Nek9 (Homo sapiens) (UniProt Q8TD19); assay: Inhibition of human recombinant NEK9 at 15 nM related to control ULK1
T2 sequence (whole entry): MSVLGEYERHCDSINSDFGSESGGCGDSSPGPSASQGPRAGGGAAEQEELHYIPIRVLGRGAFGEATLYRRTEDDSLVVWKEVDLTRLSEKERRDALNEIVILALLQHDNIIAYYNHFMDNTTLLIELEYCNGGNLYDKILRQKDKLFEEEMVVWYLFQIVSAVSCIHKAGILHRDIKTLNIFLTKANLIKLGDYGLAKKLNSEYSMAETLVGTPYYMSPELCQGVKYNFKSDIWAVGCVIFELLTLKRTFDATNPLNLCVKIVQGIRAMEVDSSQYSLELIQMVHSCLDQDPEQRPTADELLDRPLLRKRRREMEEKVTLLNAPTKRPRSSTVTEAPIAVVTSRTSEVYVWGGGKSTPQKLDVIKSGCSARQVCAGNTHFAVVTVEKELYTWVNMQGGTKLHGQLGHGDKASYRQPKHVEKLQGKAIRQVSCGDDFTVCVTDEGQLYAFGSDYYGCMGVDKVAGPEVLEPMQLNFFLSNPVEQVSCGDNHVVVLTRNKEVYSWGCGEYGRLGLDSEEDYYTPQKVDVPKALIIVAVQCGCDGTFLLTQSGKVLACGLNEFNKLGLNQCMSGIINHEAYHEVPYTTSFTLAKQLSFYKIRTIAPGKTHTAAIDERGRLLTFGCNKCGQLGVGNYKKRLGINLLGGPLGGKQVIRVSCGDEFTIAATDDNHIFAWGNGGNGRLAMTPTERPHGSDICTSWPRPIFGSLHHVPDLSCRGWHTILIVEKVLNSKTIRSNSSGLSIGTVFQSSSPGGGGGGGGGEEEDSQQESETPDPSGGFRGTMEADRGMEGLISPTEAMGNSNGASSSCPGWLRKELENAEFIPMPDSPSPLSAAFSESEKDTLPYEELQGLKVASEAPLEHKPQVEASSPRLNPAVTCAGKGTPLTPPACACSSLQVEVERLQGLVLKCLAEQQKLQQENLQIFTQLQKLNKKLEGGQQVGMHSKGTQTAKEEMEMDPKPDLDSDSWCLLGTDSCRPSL

[13] = molecular target: cAMP-dependent protein kinase catalytic subunit beta (Homo sapiens) (UniProt P22694); assay: Inhibition of human recombinant PKACbeta at 15 nM in presence of ATP by radiometric assay relative to control
[14] = molecular target: Serine/threonine-protein kinase Nek6 (Homo sapiens) (UniProt Q9HC98); assay: Inhibition of human recombinant NEK6 at 15 nM in presence of ATP by radiometric assay relative to control
[15] = molecular target: Vascular endothelial growth factor receptor 1 (Homo sapiens) (UniProt P17948); assay: Inhibition of human recombinant FLT1 at 15 nM related to control ULK1
Chain of Vascular endothelial growth factor receptor 1 (Homo sapiens) (P17948 whole entry): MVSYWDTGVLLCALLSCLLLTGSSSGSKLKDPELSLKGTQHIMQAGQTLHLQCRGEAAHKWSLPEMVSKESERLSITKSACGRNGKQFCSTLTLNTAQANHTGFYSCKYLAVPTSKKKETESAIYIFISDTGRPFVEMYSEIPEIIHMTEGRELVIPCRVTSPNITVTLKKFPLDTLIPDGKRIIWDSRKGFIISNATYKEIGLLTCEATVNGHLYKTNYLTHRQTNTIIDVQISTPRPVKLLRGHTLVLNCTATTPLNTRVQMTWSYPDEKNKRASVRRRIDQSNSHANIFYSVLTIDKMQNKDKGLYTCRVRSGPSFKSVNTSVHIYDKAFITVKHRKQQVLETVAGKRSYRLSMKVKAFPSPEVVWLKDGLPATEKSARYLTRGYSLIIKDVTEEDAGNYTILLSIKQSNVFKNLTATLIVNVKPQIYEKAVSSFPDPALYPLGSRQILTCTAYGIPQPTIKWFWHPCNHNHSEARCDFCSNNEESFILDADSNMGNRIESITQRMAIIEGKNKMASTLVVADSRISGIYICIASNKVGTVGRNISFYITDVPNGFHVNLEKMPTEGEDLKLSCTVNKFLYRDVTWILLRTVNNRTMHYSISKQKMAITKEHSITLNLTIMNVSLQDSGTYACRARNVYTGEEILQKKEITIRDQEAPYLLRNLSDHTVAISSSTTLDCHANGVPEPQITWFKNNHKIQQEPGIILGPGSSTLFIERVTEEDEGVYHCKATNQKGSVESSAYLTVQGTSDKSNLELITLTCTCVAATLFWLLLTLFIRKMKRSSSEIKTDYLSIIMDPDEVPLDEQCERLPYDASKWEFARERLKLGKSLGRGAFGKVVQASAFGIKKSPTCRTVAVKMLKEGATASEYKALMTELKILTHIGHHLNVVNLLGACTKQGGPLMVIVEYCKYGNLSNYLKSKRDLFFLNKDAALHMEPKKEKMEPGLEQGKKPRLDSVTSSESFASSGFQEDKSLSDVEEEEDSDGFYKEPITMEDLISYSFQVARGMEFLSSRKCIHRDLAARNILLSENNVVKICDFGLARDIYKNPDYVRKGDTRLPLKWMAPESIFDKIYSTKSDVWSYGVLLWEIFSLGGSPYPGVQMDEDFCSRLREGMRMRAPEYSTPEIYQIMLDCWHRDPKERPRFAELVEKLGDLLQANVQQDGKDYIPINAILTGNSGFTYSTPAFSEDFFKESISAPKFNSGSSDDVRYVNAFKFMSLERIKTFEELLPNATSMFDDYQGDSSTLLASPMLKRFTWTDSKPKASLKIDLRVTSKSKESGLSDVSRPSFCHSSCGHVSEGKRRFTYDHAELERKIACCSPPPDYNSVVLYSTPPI

Chain of Dual specificity protein kinase CLK1 (Homo sapiens) (P49759 whole entry, looked up): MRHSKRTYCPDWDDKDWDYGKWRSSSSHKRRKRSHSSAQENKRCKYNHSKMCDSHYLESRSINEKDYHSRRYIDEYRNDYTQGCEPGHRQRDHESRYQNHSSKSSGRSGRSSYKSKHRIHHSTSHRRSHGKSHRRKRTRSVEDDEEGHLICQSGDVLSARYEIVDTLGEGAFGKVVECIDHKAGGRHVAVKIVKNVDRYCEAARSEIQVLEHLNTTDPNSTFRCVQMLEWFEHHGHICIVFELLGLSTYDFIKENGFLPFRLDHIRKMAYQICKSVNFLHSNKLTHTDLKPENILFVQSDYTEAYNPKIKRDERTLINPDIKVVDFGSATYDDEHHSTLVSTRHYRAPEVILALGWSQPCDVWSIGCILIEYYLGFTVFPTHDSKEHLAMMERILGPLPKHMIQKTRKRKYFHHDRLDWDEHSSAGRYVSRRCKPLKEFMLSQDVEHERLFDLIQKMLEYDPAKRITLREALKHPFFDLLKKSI
Chain of Ribosomal protein S6 kinase alpha-2 (Homo sapiens) (Q15349 whole entry): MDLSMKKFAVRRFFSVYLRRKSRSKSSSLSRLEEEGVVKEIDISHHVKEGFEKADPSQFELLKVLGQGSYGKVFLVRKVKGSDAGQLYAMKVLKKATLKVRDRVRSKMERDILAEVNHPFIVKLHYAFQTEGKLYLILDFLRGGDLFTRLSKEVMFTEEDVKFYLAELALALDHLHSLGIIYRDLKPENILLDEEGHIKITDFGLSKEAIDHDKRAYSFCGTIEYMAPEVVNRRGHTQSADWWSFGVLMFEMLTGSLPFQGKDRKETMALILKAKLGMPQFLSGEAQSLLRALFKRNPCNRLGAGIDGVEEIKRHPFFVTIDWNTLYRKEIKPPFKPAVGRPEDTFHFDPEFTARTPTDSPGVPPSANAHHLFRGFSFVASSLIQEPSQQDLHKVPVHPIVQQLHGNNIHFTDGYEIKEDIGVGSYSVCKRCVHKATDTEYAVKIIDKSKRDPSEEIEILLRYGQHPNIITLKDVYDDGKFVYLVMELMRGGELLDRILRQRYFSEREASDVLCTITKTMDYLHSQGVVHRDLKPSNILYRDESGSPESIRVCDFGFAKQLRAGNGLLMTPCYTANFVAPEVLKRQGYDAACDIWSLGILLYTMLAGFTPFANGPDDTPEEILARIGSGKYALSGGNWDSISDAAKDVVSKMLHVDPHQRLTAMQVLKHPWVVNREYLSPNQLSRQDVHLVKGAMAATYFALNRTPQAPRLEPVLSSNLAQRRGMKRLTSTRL
Chain of Aurora kinase B (Homo sapiens) (Q96GD4 whole entry): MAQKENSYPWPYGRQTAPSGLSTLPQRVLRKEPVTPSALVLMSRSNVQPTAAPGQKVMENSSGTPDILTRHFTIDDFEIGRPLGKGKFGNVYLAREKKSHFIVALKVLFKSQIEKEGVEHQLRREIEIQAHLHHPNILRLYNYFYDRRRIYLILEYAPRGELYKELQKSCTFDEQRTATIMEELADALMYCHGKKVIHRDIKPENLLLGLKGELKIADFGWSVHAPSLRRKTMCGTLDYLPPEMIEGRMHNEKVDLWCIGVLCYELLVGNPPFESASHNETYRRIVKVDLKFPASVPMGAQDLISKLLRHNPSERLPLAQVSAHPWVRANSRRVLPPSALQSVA
Chain of Tyrosine-protein kinase JAK1 (Homo sapiens) (P23458 whole entry): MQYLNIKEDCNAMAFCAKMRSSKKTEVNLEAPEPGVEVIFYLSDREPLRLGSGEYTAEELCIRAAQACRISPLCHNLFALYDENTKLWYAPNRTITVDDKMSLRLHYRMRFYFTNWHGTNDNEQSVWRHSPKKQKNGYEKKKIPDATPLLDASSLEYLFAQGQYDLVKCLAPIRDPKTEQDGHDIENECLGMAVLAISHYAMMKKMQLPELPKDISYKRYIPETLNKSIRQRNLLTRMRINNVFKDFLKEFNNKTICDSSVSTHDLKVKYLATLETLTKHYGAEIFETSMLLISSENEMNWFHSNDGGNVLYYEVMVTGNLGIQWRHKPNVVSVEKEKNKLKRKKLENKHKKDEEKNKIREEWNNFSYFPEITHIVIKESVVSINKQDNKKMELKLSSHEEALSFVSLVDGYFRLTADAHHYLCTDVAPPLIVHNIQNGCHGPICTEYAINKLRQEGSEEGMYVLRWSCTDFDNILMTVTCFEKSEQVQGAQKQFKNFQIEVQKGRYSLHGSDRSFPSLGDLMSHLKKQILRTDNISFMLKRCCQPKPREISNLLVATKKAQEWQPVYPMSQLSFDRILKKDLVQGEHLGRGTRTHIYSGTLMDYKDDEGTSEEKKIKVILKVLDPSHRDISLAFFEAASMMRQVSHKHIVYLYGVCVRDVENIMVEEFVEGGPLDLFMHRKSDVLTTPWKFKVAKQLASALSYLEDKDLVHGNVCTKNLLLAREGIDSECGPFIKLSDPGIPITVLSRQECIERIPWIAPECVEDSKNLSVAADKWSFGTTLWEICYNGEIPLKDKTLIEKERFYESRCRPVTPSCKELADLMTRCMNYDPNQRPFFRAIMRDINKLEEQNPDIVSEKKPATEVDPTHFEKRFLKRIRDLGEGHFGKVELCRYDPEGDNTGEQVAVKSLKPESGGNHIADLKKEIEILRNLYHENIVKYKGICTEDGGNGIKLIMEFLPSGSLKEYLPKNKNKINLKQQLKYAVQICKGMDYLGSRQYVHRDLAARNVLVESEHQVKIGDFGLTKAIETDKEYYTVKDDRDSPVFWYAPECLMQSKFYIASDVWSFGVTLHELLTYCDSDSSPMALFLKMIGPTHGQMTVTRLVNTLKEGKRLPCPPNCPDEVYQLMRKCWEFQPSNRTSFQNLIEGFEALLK
Chain of RAC-alpha serine/threonine-protein kinase (Homo sapiens) (P31749 whole entry): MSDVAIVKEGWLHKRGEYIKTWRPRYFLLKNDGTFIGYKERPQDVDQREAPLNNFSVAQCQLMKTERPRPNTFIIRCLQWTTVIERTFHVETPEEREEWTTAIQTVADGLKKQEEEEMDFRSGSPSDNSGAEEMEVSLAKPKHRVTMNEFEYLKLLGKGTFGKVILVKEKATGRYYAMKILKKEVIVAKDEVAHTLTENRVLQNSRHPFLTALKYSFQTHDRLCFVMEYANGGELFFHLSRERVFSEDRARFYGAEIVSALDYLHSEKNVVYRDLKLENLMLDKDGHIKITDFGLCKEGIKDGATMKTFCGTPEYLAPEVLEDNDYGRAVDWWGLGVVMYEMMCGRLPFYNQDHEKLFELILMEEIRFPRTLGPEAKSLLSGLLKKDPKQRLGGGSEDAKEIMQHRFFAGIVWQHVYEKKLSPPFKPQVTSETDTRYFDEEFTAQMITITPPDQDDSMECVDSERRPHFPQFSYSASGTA
Chain of Serine/threonine-protein kinase Nek6 (Homo sapiens) (Q9HC98 whole entry): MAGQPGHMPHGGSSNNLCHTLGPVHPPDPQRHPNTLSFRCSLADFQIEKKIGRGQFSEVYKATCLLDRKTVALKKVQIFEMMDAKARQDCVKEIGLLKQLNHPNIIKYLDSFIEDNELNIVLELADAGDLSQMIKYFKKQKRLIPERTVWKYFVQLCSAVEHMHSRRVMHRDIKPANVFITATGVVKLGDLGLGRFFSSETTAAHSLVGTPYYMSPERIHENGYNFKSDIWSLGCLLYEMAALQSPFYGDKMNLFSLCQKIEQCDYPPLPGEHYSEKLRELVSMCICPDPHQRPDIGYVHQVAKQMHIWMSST

inhibition [1]: 5% | fold change (FC) [2]: 0.07
SMILES: CNC(=O)c1ccccc1Oc1nc(Nc2cc(OC)c(OC)c(OC)c2)ncc1Br

fold change (FC) [4]: 0 | inhibition [5]: 0% | inhibition [6]: 0% | fold change (FC) [7]: 0
SMILES: O=C(N[C@@H](C1CC1)C(F)(F)F)c1cc(-c2cnn3cc(-c4ccc(F)cc4)cnc23)cs1
inhibition [3]: 0%

inhibition [8]: 18% | fold change (FC) [9]: 0 | fold change (FC) [10]: 0.02 | inhibition [11]: 0% | inhibition [13]: 0% | inhibition [14]: 1% | fold change (FC) [15]: 0.1
SMILES: CC(C)[C@H](NC(=O)c1cc(-c2cnn3cc(-c4ccc(OCCN5CCCCC5)cc4)cnc23)cs1)C(F)(F)F
fold change (FC) [12]: 0.25
